LEDGF integ inh: blocks HIV-1 LEDGF/p75-dependent DNA integration; TR-FRET IN-LEDGF/p75 DNA integration, Eu/Cy5; AID 743269; actives 0.64% (n = 370,000); inhibition, % at 3.7 µM;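 active = inhibition above the screen-wide mean plus 3 SD, cut at about 13% in these data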;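 also: signal is the Cy5 over europium emission ratio at 671 and 618 nm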
TCR-CD3 inh: inhibitors of human TCR-CD3 interaction. TAMRA-labeled TCR probe fluorescence, biochemical. inhibition, % at 9.4 µM. actives 0.37% (n = 360,000). AID 651800; in the data active = inhibition above about 19%;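 also: recombinant mutant TCR 2C K166C tagged with TAMRA read by polarization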
UHRF1 MBD2 ctr: human UHRF1 methylated DNA binding inhibitors; UHRF1 binding to methylated oligo, TR-FRET; inhibition, % at 4.4 µM; actives 0.75% (n = 370,000); AID 687016; in the data active = inhibition above about 21%;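 also: UHRF1 SRA domain binding a hemimethylated CpG hairpin DNA probe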
Target sequence (Q96T88 whole entry, looked up, the tested form may be a part): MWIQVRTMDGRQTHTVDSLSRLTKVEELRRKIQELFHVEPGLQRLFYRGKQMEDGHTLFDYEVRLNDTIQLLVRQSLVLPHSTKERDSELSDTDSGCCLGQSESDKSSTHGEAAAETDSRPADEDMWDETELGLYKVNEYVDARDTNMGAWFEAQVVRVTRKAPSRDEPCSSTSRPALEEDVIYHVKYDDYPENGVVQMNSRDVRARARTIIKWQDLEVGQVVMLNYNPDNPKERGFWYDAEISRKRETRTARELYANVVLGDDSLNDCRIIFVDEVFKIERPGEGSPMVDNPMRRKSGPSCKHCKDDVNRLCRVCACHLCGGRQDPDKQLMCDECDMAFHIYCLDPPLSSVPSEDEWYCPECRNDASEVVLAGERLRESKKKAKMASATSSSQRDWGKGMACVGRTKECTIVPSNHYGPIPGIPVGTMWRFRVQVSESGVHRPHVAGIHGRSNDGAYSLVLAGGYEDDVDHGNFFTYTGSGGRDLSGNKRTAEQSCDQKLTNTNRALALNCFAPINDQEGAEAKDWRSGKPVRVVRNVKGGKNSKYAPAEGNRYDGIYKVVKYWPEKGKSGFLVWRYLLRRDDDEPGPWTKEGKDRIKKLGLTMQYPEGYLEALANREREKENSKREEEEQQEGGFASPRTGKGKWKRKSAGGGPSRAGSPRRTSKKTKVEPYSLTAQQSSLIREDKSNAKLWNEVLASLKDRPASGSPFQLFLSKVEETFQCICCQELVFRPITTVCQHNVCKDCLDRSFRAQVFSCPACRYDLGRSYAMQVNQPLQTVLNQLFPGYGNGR
MBD2 inh: inhibitors of human MBD2 binding to methylated oligonucleotide. TR-FRET. inhibition, % at 4.4 µM. actives 0.31% (n = 370,000); in the data active = inhibition above about 13%
ASAP1 inh: blocks human ASAP1-stimulated Arf1 GTP hydrolysis | Q9ULH1 | GDP FP detection | inhibition, % at 16.5 µM | actives 0.19% (n = 360,000); in the data active = inhibition above about 25%
ARFGAP1 inhibitor: inhibits rat ARF GTPase activating protein 1 | AID 651572 | actives 0.26% (n = 360,000) | Arfgap1-stimulated ARF1 GTP hydrolysis, GDP FP detection | inhibition, % at 16.5 µM;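 active = inhibition above a per-plate limit, mean inhibition of low control wells plus 3 SD, cut at about 25% in these data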
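Repeats: one replicate per compound; assay system: rat Arfgap1 catalytic domain, aa 1-136; times: enzyme reaction 120 min at 25 °C after 20 min preincubation; detection: FP of antibody-bound GDP Alexa 633 tracer, ex 620/em 688 nm; benchmarks: high control wells lacking Arfgap1, low control full reaction with DMSO; reagent: human ARF1(Δ1-17)-GTP substrate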
Of the large screens only hits and unclear results are named; the others gave an inactive call; ! = not active in a repeat. Rows were chosen to be rich in hits. Some 2% of all compounds tested hit in one or more screens of this group.

Cc1nn(C)c(C)c1C1C(C#N)=C(N)OC2=C1C(=O)CCC2 (configuration not stated)	UHRF1 MBD2 ctr 21.4
O=C(NCc1cc(Cl)cc(Cl)c1)c1ccc2nc([C@@H]3O[C@H](CO)[C@H](O)[C@H](O)[C@H]3O)[nH]c2c1	none
CCCCCCN1CCN(C2CN(Cc3cn(Cc4cccc(C(F)(F)F)c4)nn3)S(=O)(=O)C2)CC1 (configuration not stated)	none
Cc1ccc(/C=C/C(=O)N2CCc3ccccc32)o1	UHRF1 MBD2 ctr 31
COc1cccc(CC(NC(C)=O)C(=O)NC2CCN(c3c(Cc4ccccc4)c(C)nc4ncnn34)CC2)c1 (configuration not stated)	UHRF1 MBD2 ctr 26
O=C1NN(c2ccccc2)C(=O)/C1=C/c1ccc(-c2ccc(Cl)c(C(=O)O)c2)o1	UHRF1 MBD2 ctr 23
Cc1cccc(N2NC(=O)/C(=C/c3ccc(-c4ccc(Cl)c(C(=O)O)c4)o3)C2=O)c1	UHRF1 MBD2 ctr 31
CCCCN(CC(=O)NC1CCCC1)C(=O)C(=O)Nc1ccc2c(c1)OCCO2	none
Oc1ccc(/C=N/Nc2cc(N3CCCC3)nc(N3CCCC3)n2)cc1O	LEDGF integ inh 33.0, TCR-CD3 inh 33.0
Cc1ccn2c(CC(C)(C)C)c(-c3ccc(F)cc3)nc2c1	UHRF1 MBD2 ctr 22
CCn1c(NC(=O)C(C)C)c(-c2ccccc2)c(=O)c2ccccc21	UHRF1 MBD2 ctr 47
O=C(NCCO)c1ccc2nc(-c3ccco3)c(-c3ccco3)nc2c1	LEDGF integ inh 77, TCR-CD3 inh 26, UHRF1 MBD2 ctr 42
Cn1cccc1C(=O)OCC(=O)NCc1ccc2c(c1)OCO2	TCR-CD3 inh 26
C/C(=N\NC(=O)CCCCCNC(=O)c1ccccc1)c1ccccc1O	none
COc1cc(S(=O)(=O)N(Cc2cccnc2)Cc2cccc(OC)c2OC)ccc1-n1cnnn1	UHRF1 MBD2 ctr 23
O=C(C1CC12CCCC2)N1CCC(CO)(Cc2ccccc2Cl)CC1 (configuration not stated)	UHRF1 MBD2 ctr 45
CC(C)C(=O)Nc1c(-c2cccc(Cl)c2)c(=O)c2ccccc2n1C	none
Cc1cc(/C=C2\SC(=O)NC2=O)c(C)n1-c1ccc(N2CCOCC2)cc1	none
Cc1ccc(-n2c(SCC(=O)Nc3ccccc3-c3ccccc3)nnc2-c2ccccn2)cc1	none (no result: TCR-CD3 inh, ASAP1 inh, ARFGAP1 inhibitor)
CCCCc1c(-c2ccccc2OC)ncn1CCc1ccccc1Cl	none
COc1cc(C2C(C#N)=C(N)OC3=C2C(=O)CC(C)(C)C3)cc2c1OCO2 (configuration not stated)	UHRF1 MBD2 ctr 30
CCN(CC)C(=O)[C@H]1C[C@H](CC(=O)NCCc2ccccn2)C(=O)N2CCc3c([nH]c4cc(CCC(=O)N(C)C)ccc34)[C@]12C	UHRF1 MBD2 ctr 20.9
CC(=NCCc1ccccc1)C1=C(O)CCC1=O	UHRF1 MBD2 ctr 45
Cc1ccc(Cc2c(-c3ccc(Cl)cc3)nc3ccc(Br)cn23)cc1	UHRF1 MBD2 ctr 21.5
Cc1cccc(NC(=O)CN2C(=O)S/C(=C\c3ccc(-c4cccc(C(=O)O)c4C)o3)C2=O)c1	none
O=C(CSc1ccc(-c2cccs2)nn1)c1cccs1	UHRF1 MBD2 ctr 23
O=C(NC(Cc1ccccc1)C(=O)O)/C(=C\c1ccc(Cl)cc1)NC(=O)c1ccccc1 (configuration not stated)	UHRF1 MBD2 ctr 28.0
Cc1cccc2sc(N(CCCN(C)C)C(=O)c3ccc(C(=O)c4ccccc4)cc3)nc12	UHRF1 MBD2 ctr 34!
COc1ccc([C@H]2CC(=O)C=C(c3cccc4c3Oc3ccccc3S4)C2)cc1	none
CN(C)C1=NC[C@H](Cc2ccccc2)N1CCCC1CCCC1	UHRF1 MBD2 ctr 22.9
CC1(C(=O)NCc2ccccc2)CSCC(=O)N1Cc1ccco1 (configuration not stated)	none
O=S(=O)(CC1NCCc2ccccc21)NCc1ccccc1 (configuration not stated)	none (no result: TCR-CD3 inh, ASAP1 inh, ARFGAP1 inhibitor)
C=CCCC1(CCC)C(=O)/C(=C(\O)c2ccccc2)C(=O)C(CCC)=C1OC (configuration not stated)	none (no result: TCR-CD3 inh, ASAP1 inh, ARFGAP1 inhibitor)
O=c1[nH][nH]c2c1[C@@H](c1ccc(F)cc1)O[C@H](CCc1ccccc1)C2	UHRF1 MBD2 ctr 29
O=C(O)CCNc1cc(N2CCN(C(=O)c3ccco3)CC2)c2noc3c2c1C(=O)c1ccccc1-3	TCR-CD3 inh 34
CCOc1ccc(CCNC(=O)CN2C(=O)NC3(CCCCC3C)C2=O)cc1OCC (configuration not stated)	none
CN1C=C/C(=C\c2cc[n+](C)c3ccccc23)c2ccccc21	UHRF1 MBD2 ctr 27
Cc1ccccc1C(=O)Nc1ccc(-c2nc3ccc(C(=O)c4ccccc4)cc3[nH]2)cc1	TCR-CD3 inh 67.2
COc1ncnc2c1ncn2CCCNCc1ccc(C)o1	none
Cc1ccccc1N(C(=O)c1snc(C(N)=O)c1N)C(C(=O)NC1CCCCC1)c1ccc(O)cc1 (configuration not stated)	UHRF1 MBD2 ctr 50
CC1CCCCC1NC(=O)COC(=O)c1c2c(nc3ccccc13)/C(=C\c1ccco1)CC2 (configuration not stated)	LEDGF integ inh 27.2
Cc1cccc(C(O)c2ncc(-c3ccc4ccccc4c3)[nH]2)c1C (configuration not stated)	UHRF1 MBD2 ctr 30
CCOC(=O)[C@@]12CCC3=C1N(CCC3)C(=O)[C@H](CC(=O)NCc1ccc(C)o1)C2	none (no result: TCR-CD3 inh, ASAP1 inh, ARFGAP1 inhibitor)
CN(C)CCNC(=O)/C(=N\O)c1ccccn1	UHRF1 MBD2 ctr 27
CCOC(=O)c1ccc(-c2c(-c3ccccc3OC)oc3ccccc23)cc1F	none
Cn1cccc1C(C(=O)NC1CCCCC1)N(C(=O)Cc1cccs1)C1CC1 (configuration not stated)	UHRF1 MBD2 ctr 37.1
Cc1ccc(-c2nnc(SCC(=O)Nc3ccc(Oc4ccccc4)cc3)n2-c2ccc(Cl)cc2)cc1	none (no result: TCR-CD3 inh, ASAP1 inh, ARFGAP1 inhibitor)
Cc1ccccc1-n1nc2c(c1NC(=O)c1cccs1)CS(=O)(=O)C2	none
O=C(Cc1ccc(NC(=O)C2CCN(C(=O)C3CC3)CC2)cc1)Nc1cccc(C(=O)N2CCCC2)c1	none
O=S(=O)(c1ccccc1)N1CCN(Cc2cccc(Br)c2)CC1	none
CC(C)(C)c1ccc(S(=O)(=O)NNC(=O)C2CCN(Cc3cccc(F)c3)CC2)cc1	UHRF1 MBD2 ctr 24
Cc1cc(NC(=O)NC(=O)c2ccccc2NC(=O)CN)ccc1Oc1ncc(Br)cn1	none
Cn1nc(-c2ccccc2)cc1NC(=O)Nc1ccccc1F	UHRF1 MBD2 ctr 68
O=C(c1ccccc1)c1c[nH]c(C(=O)NCCCn2ccnc2)c1	none
Cc1ccc(S(=O)(=O)N2CCN(C(=O)CCc3c[nH]c4ccccc34)CC2)cc1	none
Cc1ccc(N(C(=O)c2snc(C(N)=O)c2N)C(C(=O)NC2CCCC2)c2ccc(C)o2)cc1 (configuration not stated)	none
COC(=O)C1=C(C)N(C)C(=O)/C1=C\c1cccs1	none
CC(C)(CN1CCN(Cc2ccccc2)CC1)NS(=O)(=O)c1ccccc1	UHRF1 MBD2 ctr 22.3
CCC1CCCCN1CCCNC(=O)c1cn(C)c2ccc(S(=O)(=O)N(C)C3CCCCC3)cc2c1=O (configuration not stated)	UHRF1 MBD2 ctr 23
Cc1cccc(C)c1NC(=O)C1(C)CSCC(=O)N1C1CCN(Cc2ccccc2)CC1 (configuration not stated)	none
